Data from ChEMBL document CHEMBL1208762, “Enhanced selectivity profile of pyrazole-urea based DFG-out p38alpha inhibitors” (Bioorg Med Chem Lett, 2010).
In brackets after ≈: the same amount, converted by molar mass.

How the values were obtained:
[1] = target: T1, Mitogen-activated protein kinase 14 (Homo sapiens, UniProt Q16539); test: Inhibition of unactive p38alpha
In short: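 Unactive p38α preincubated with compound, then activated by MKK6 and diluted into an MK2 plus substrate mixture (cascade format). IC50 is the mean of three experiments, SD <15%.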

[2] = target: T1, Mitogen-activated protein kinase 14; test: Inhibition of active p38alpha
In short: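 Compound preincubated with active p38α; kinase activity then read by adding MK2 and its substrate (cascade format). IC50 is the mean of three experiments, SD <15%.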

CYP2D6 = CYP2D6 (Homo sapiens, UniProt P10635); test: Inhibition of CYP2D6 at 3 uM; assay type: ADME
In short: (§1)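 Compound tested at 3 µM against a cocktail of CYP1A2, 2C9, 2D6 and 3A4; the result is given as % inhibition for each isoform.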

CYP1A2 = target: T2, CYP1A2 (Homo sapiens, UniProt P05177); test: Inhibition of CYP1A2 at 3 uM; assay type: ADME; in short: as §1
T2 sequence (P05177 whole entry): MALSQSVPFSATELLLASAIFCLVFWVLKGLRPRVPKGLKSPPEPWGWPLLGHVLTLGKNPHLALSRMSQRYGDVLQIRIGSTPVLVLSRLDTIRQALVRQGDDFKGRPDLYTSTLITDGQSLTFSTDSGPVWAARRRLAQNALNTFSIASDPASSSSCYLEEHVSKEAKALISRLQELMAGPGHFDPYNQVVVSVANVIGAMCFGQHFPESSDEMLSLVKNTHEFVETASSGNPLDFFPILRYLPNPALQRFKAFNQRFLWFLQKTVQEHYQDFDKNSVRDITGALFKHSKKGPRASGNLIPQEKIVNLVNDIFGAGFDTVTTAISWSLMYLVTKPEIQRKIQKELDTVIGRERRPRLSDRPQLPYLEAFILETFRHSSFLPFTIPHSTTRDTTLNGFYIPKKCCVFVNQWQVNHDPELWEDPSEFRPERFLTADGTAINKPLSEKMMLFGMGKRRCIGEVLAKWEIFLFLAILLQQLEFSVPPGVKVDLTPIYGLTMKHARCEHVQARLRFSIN

CYP3A4 = CYP3A4 (Homo sapiens, UniProt P08684); test: Inhibition of CYP3A4 at 3 uM; assay type: ADME; in short: as §1
[3] = Solubility of the compound in phosphate buffer at pH 6.5 by turbidimetric; assay type: physicochemical
In short: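 Kinetic solubility measured turbidimetrically in phosphate buffer at pH 6.5. The value is reported as a range between the minimum and maximum kinetic solubility, in µM.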

[4] = Permeability of the compound by PAMPA method; assay type: ADME
hERG (KCNH2) = hERG (KCNH2) (Homo sapiens, UniProt Q12809); test: Displacement of [3H]dofetilide from human ERG at 10 uM; settings: probe [3H]dofetilide
CYP2C9 = CYP2C9 (Homo sapiens, UniProt P11712); test: Inhibition of CYP2C9 at 3 uM; assay type: ADME; in short: as §1
Sequence of CYP2C9 (P11712 whole entry): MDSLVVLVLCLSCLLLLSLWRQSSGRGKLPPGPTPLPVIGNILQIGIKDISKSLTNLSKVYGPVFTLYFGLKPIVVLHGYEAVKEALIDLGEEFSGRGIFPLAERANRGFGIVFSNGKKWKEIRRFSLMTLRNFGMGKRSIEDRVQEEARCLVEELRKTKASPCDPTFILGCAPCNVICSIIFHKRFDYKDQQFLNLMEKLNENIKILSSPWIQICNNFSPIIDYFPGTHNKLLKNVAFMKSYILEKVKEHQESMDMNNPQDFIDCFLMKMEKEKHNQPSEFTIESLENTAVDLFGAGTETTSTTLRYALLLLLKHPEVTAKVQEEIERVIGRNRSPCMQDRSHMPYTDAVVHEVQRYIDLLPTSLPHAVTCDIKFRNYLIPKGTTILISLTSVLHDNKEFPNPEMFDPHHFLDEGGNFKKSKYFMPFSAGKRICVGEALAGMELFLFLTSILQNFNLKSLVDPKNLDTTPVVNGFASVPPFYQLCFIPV

Sequence of CYP3A4 (P08684 whole entry): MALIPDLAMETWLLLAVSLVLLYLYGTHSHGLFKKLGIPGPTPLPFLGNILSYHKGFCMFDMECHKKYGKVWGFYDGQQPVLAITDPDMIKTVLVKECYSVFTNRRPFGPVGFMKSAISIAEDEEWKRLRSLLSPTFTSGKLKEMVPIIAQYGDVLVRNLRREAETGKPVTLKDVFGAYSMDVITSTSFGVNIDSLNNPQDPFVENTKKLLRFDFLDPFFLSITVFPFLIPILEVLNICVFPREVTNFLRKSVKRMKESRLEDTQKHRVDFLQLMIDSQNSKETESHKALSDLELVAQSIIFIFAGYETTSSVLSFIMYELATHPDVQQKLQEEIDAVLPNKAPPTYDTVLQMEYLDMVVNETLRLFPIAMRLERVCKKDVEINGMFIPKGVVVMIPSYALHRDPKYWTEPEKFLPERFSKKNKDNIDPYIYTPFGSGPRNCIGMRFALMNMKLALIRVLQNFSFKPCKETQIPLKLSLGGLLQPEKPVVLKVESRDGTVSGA
T1 sequence (Q16539 whole entry): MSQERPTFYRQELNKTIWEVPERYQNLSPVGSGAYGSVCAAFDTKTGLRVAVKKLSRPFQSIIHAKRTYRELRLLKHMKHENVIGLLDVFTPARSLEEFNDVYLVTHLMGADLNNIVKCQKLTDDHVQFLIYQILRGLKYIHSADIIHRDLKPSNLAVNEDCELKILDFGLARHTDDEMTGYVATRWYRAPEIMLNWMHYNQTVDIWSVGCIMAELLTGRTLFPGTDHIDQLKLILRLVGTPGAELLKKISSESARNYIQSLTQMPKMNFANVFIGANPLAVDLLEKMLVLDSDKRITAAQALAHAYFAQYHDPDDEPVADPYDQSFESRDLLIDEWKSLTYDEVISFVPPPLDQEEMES
Sequence of CYP2D6 (P10635 whole entry, canonical isoform): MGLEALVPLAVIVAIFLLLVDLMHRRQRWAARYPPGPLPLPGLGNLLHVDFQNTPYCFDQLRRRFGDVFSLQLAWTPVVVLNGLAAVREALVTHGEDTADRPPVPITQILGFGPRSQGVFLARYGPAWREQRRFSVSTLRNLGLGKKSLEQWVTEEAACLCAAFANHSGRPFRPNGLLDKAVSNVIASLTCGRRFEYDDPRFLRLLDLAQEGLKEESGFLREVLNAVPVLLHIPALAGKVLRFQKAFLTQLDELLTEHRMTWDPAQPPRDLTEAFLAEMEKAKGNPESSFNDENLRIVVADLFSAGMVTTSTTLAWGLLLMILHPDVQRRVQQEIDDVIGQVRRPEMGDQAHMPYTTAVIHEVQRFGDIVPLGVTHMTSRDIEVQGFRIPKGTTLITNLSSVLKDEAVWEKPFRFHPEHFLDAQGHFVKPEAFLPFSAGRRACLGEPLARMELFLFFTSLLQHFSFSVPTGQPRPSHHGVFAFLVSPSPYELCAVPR
Sequence of hERG (KCNH2) (Q12809 whole entry): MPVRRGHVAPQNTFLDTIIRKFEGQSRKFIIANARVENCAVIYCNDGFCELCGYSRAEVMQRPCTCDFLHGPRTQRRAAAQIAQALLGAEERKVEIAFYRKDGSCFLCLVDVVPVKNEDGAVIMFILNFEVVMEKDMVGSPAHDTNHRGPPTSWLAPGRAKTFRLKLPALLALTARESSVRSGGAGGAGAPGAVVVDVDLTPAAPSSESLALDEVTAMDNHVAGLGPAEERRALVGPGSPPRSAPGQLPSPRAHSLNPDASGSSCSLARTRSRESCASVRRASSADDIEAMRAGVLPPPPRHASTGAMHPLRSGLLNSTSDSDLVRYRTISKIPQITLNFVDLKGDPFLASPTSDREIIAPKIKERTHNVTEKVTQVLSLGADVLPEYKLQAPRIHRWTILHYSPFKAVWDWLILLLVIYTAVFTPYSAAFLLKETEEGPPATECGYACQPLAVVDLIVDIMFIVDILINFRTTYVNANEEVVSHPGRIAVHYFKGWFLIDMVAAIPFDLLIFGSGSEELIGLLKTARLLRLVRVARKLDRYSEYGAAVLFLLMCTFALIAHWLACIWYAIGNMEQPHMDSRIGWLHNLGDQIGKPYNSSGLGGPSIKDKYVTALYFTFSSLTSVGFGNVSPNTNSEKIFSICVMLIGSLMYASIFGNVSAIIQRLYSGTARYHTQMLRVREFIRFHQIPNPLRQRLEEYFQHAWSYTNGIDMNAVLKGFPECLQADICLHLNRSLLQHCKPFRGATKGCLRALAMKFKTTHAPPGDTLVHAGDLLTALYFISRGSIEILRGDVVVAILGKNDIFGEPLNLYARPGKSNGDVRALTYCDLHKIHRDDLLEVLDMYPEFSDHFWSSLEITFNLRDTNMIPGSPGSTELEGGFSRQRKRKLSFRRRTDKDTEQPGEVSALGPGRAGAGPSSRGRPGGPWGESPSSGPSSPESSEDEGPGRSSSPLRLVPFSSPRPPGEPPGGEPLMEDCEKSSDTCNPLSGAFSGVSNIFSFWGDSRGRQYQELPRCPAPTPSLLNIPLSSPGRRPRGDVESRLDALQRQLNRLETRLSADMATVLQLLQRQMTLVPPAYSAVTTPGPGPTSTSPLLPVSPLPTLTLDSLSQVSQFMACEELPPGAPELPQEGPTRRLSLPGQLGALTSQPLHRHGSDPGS

For `CC(C)(C)c1cc(NC(=O)Nc2ccccc2)n(-c2cccc(CN)c2)n1`, the IC50 [1] was 2850 nM and the IC50 [2] was > 16700 nM.
`CC(C)(C)c1cc(NC(=O)Nc2ccccc2)n(-c2cccc(CNC(=O)CN)c2)n1` gave an IC50 [1] of 176 nM and an IC50 [2] of 2300 nM.
`COC(=O)NCC(=O)NCc1cccc(-n2nc(C(C)(C)C)cc2NC(=O)Nc2ccccc2)c1` gave an IC50 [1] of 176 nM and an IC50 [2] of 287 nM.
For `CC(C)(C)c1cc(NC(=O)Nc2ccccc2)n(-c2cccc(CNC(=O)CNC=O)c2)n1`, the IC50 [1] was 68 nM and the IC50 [2] was 332 nM.
In the case of `CC(=O)NCC(=O)NCc1cccc(-n2nc(C(C)(C)C)cc2NC(=O)Nc2ccccc2)c1`, the inhibition at 3 µM (CYP2D6) is reported as 2%, the IC50 [1] is reported as 6 nM and the inhibition at 3 µM (CYP1A2) is reported as 5%. For the same compound, the IC50 [2] was 34 nM, the inhibition at 3 µM (CYP3A4) was 0% and the solubility kinetic [3] was > 200 µM. For the same compound, the Papp [4] was 7.38 ×10⁻⁶ cm/s, the inhibition at 10 µM (hERG (KCNH2)) was -11% and the inhibition at 3 µM (CYP2C9) was 0%.
Work on `CC(C)(C)c1cc(NC(=O)Nc2ccccc2)n(-c2cccc(CNC(=O)CNC(=O)c3ccccc3)c2)n1` yielded an IC50 [1] of 169 nM and an IC50 [2] of 441 nM.
In the case of `CC(C)(C)c1cc(NC(=O)Nc2ccccc2)n(-c2cccc(CNC(=O)CNC(=O)c3cccnc3)c2)n1`, the IC50 [1] is reported as 51 nM and the IC50 [2] is reported as 205 nM.
Compound `Cc1cc(C(=O)NCC(=O)NCc2cccc(-n3nc(C(C)(C)C)cc3NC(=O)Nc3ccccc3)c2)no1` has an IC50 [1] of 38 nM and an IC50 [2] of 243 nM.
Compound `CC(C)(C)c1cc(NC(=O)Nc2ccccc2)n(-c2cccc(CNC(=O)CNC(=O)c3ccco3)c2)n1` has an IC50 [1] of 18 nM and an IC50 [2] of 88 nM.
`CC(=O)NC(C)C(=O)NCc1cccc(-n2nc(C(C)(C)C)cc2NC(=O)Nc2ccccc2)c1` (stereo not given) showed an IC50 [1] of 168 nM and an IC50 [2] of 480 nM.
`CC(=O)NC1(C(=O)NCc2cccc(-n3nc(C(C)(C)C)cc3NC(=O)Nc3ccccc3)c2)CCCC1` gave an IC50 [1] of 715 nM and an IC50 [2] of 4550 nM.
Compound `CC(C)(C)c1cc(NC(=O)Nc2ccccc2)n(-c2cccc(CNC(=O)CNS(C)(=O)=O)c2)n1` has an IC50 [1] of 108 nM and an IC50 [2] of 649 nM.
In the case of `CC(=O)NCC(=O)N(C)Cc1cccc(-n2nc(C(C)(C)C)cc2NC(=O)Nc2ccccc2)c1`, the IC50 [1] is reported as 211 nM and the IC50 [2] is reported as 1600 nM.
For `CC(C)(C)c1cc(NC(=O)Nc2ccccc2)n(-c2cccc(CNC(=O)CN3CCCC3=O)c2)n1`, the IC50 [1] was 68 nM and the IC50 [2] was 296 nM.
`CC(C)(C)c1cc(NC(=O)Nc2ccccc2)n(-c2cccc(CNC(=O)CN3CCOC3=O)c2)n1` gave an IC50 [1] of 185 nM and an IC50 [2] of 599 nM.
`CC(C)(C)c1cc(NC(=O)Nc2ccccc2)n(-c2cccc(CNC(=O)Cn3ccccc3=O)c2)n1` gave an inhibition at 3 µM (CYP2D6) of 21%, an IC50 [1] of 16 nM and an inhibition at 3 µM (CYP1A2) of 4%. For the same compound, the IC50 [2] was 63 nM, the inhibition at 3 µM (CYP3A4) was 30% and the solubility kinetic [3] was 50 µM (≈ 24.9 µg/mL). For the same compound, the Papp [4] was 12.9 ×10⁻⁶ cm/s, the inhibition at 10 µM (hERG (KCNH2)) was 9% and the inhibition at 3 µM (CYP2C9) was 6%.
`CC(C)(C)c1cc(NC(=O)Nc2ccccc2)n(-c2cccc(CNC(=O)Cn3ccnc3)c2)n1` gave an IC50 [1] of 231 nM and an IC50 [2] of 536 nM.
`Cc1nccn1CC(=O)NCc1cccc(-n2nc(C(C)(C)C)cc2NC(=O)Nc2ccccc2)c1` showed an IC50 [1] of 132 nM and an IC50 [2] of 677 nM.
Compound `CC(C)(C)c1cc(NC(=O)Nc2ccccc2)n(-c2cccc(CNC(=O)Cn3cccn3)c2)n1` has an IC50 [1] of 48.8 nM and an IC50 [2] of 135 nM.
Compound `Cc1ccn(CC(=O)NCc2cccc(-n3nc(C(C)(C)C)cc3NC(=O)Nc3ccccc3)c2)n1` has an inhibition at 3 µM (CYP2D6) of 18%, an IC50 [1] of 27.9 nM and an inhibition at 3 µM (CYP1A2) of 4%. The IC50 [2] was 201 nM, the inhibition at 3 µM (CYP3A4) was 26% and the solubility kinetic [3] was 100 µM (≈ 48.6 µg/mL). For the same compound, the Papp [4] was 4.8 ×10⁻⁶ cm/s, the inhibition at 10 µM (hERG (KCNH2)) was 3% and the inhibition at 3 µM (CYP2C9) was 5%.
For `Cc1cc(C)n(CC(=O)NCc2cccc(-n3nc(C(C)(C)C)cc3NC(=O)Nc3ccccc3)c2)n1`, the IC50 [1] was 78.2 nM and the IC50 [2] was 331 nM.
For `CC(C)(C)c1cc(NC(=O)Nc2ccccc2)n(-c2cccc(CNC(=O)CCC(=O)O)c2)n1`, the IC50 [1] was 37 nM and the IC50 [2] was 393 nM.
Compound `CC(C)(CC(=O)NCc1cccc(-n2nc(C(C)(C)C)cc2NC(=O)Nc2ccccc2)c1)C(=O)O` has an IC50 [1] of 39 nM and an IC50 [2] of 3680 nM.
With `CC(C)(C)c1cc(NC(=O)Nc2ccccc2)n(-c2cccc(CNC(=O)C3C[C@H]3C(=O)O)c2)n1` (stereo not given in full) the IC50 [1] was 30 nM and the IC50 [2] was 1100 nM.
In the case of `CC(C)(C)c1cc(NC(=O)Nc2ccccc2)n(-c2cccc(CNC(=O)C3CCCC[C@H]3C(=O)O)c2)n1` (stereo not given in full), the IC50 [1] is reported as 57 nM and the IC50 [2] is reported as 3360 nM.
`CC(C)(C)c1cc(NC(=O)Nc2ccccc2)n(-c2cccc(CNC(=O)C3CC=CC[C@H]3C(=O)O)c2)n1` (stereo not given in full) gave an IC50 [1] of 14 nM and an IC50 [2] of 737 nM.
`CC(C)(C)c1cc(NC(=O)Nc2cccc3ccccc23)n(-c2cccc(CNC(=O)CCC(=O)O)c2)n1` showed an IC50 [1] of 5 nM and an IC50 [2] of 6 nM.
